Active and inactive are the calls of the source. The calls are words filed in the database; no cut-off is given here.
How the values were obtained:
[1] = system: DNA; test: Binding affinity to calf thymus DNA at 10^-4 M by fluorescence assay; format: nucleic-acid assay; settings: Bos taurus
Outline: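 Fluorescence titration at 37 °C in 0.01 M Tris, pH 7.4. Compound working solution at 10^-4 M (diluted from a 10^-2 M DMSO stock); calf thymus DNA added at increasing levels across 25–100 µg/mL. Excitation at 290 nm, emission recorded over 330–390 nm.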

[2] = system: KB; test: Cytotoxicity against human KB cells at 10^-6 M after 72 hrs by MTS assay; format: functional
Outline: (§1)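 KB and MRC5-SV2 cells grown in D-MEM with 10% fetal calf serum and antibiotics under 5% CO2. Seeded at 650–2000 cells/well and dosed 24 h later at 10^-6 or 10^-5 M from DMSO (1% final). After 72 h, MTS added for 3 h at 37 °C, then A490 read. % inhibition = (1 − OD treated/OD control) × 100.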

[3] = system: KB; test: Cytotoxicity against human KB cells at 10^-5 M after 72 hrs by MTS assay; format: functional; outline: as §1
[4] = system: HL-60; test: Cytotoxicity against human HL60 cells after 72 hrs by MTS assay; format: functional, cell-based; settings: HL-60, 72 h
Outline: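 HL60 cells cultured in supplemented RPMI (10% fetal calf serum) under 5% CO2. Seeded at 650–2000 cells/well and treated 24 h later with compound from DMSO (1% final), 0.5 nM–10 µM. After 72 h, MTS added for 3 h at 37 °C, then A490 read. IC50 taken as 50% inhibition of proliferation; separate duplicate experiments.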

[5] = system: MRC5; test: Cytotoxicity against human MRC5 cells at 10^-5 M after 72 hrs by MTS assay; format: functional, cell-based; outline: as §1
[6] = system: PC-3; test: Cytotoxicity against human PC3 cells at 10^-6 M after 72 hrs by MTS assay; format: functional, cell-based
Outline: (§2)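 HCT116, MCF7 and PC3 cells grown in RPMI with 10% fetal calf serum and antibiotics under 5% CO2. Seeded at 650–2000 cells/well and dosed 24 h later at 10^-6 or 10^-5 M from DMSO (1% final). After 72 h, MTS added for 3 h at 37 °C, then A490 read. % inhibition = (1 − OD treated/OD control) × 100.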

[7] = system: PC-3; test: Cytotoxicity against human PC3 cells at 10^-5 M after 72 hrs by MTS assay; format: functional, cell-based; outline: as §2
[8] = system: HCT-116; test: Cytotoxicity against human HCT116 cells at 10^-5 M after 72 hrs by MTS assay; format: functional, cell-based; outline: as §2
[9] = system: MCF7; test: Cytotoxicity against human MCF7 cells at 10^-5 M after 72 hrs by MTS assay; format: functional, cell-based; outline: as §2
[10] = system: MRC5; test: Cytotoxicity against human MRC5 cells at 10^-6 M after 72 hrs by MTS assay; format: functional, cell-based; outline: as §1
[11] = system: HCT-116; test: Cytotoxicity against human HCT116 cells at 10^-6 M after 72 hrs by MTS assay; format: functional, cell-based; outline: as §2
[12] = system: DNA; test: Binding affinity to calf thymus DNA at 10^-4 M by UV-Visible spectrophotometry; format: nucleic-acid assay; settings: Bos taurus
Outline: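 Compound working solution at 10^-4 M (diluted from DMSO stock in 0.01 M Tris) in Tris buffer (0.01 M, pH 7.4) at 37 °C. UV-Vis absorption spectra (230–500 nm) recorded without and with calf thymus DNA at a fixed 100 µg/mL.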

[13] = system: MCF7; test: Cytotoxicity against human MCF7 cells at 10^-6 M after 72 hrs by MTS assay; format: functional, cell-based; outline: as §2

Activity [1] | Activity [12] | Structure (SMILES) | inhibition at 1 µM [2] | inhibition at 10 µM [3] | IC50 [4] | Activity [5] | Activity [6] | Activity [7] | Activity [8] | Activity [9] | Activity [10] | Activity [11] | Activity [13]
Active |  | CCCCN/C(N)=N/c1cc(C)c2[nH]c3ccc(Br)cc3c2c1C | 26% | 100% | 3.5 µM |  |  |  |  |  |  |  | 
Active | Active | CCC(CC)N/C(N)=N/c1cc(C)c2[nH]c3ccc(Br)cc3c2c1C | 15% | 100% | 3.1 µM | Active | inactive | Active | Active | Active | inactive | inactive | inactive

The next lines start with the compound.

Structure (SMILES) | Activity [1] | Activity [12] | inhibition at 1 µM [2] | inhibition at 10 µM [3] | IC50 [4] | Activity [5] | Activity [6] | Activity [7] | Activity [8] | Activity [9] | Activity [10] | Activity [11] | Activity [13]
CCCN/C(N)=N/c1cc(C)c2[nH]c3ccccc3c2c1C | Active |  | 18% | 91% |  |  |  |  |  |  |  |  | 
Cc1cc(/N=C(\N)NC(C)(C)C)c(C)c2c1[nH]c1ccc(Br)cc12 | Active |  | 16% | 100% | 4 µM |  |  |  |  |  |  |  | 
CCOC(=O)Oc1ccc2[nH]c3c(C)cc(N=C(N)N)c(C)c3c2c1 |  |  | 0% | 73% |  |  |  |  |  |  |  |  | 
CCCCN/C(N)=N/c1cc(C)c2[nH]c3ccccc3c2c1C | Active |  | 5% | 98% |  |  |  |  |  |  |  |  | 
